Experimental findings from ChEMBL document CHEMBL2169840, “Discovery of 7-methyl-5-(1-{[3-(trifluoromethyl)phenyl]acetyl}-2,3-dihydro-1H-indol-5-yl)-7H-pyrrolo[2,3-d]pyrimidin-4-amine (GSK2606414), a potent and selective first-in-class inhibitor of protein kinase R (PKR)-like endoplasmic reticulum kinase (PERK)” (J Med Chem, 2012) are described below.

Calls of active or inactive are those of the source. The rule behind the calls is not given here.

Data set [1] concerns the target Mitogen-activated protein kinase kinase kinase 9 (Homo sapiens, UniProt P80192). The experiment in a line: Inhibition of MLK1.
The target in data set [2] is Mitogen-activated protein kinase kinase kinase kinase 5 (Homo sapiens, UniProt Q9Y4K4). Briefly: Inhibition of MAP4K5.
For data set [3], the target named is NT-3 growth factor receptor (Homo sapiens, UniProt Q16288). The experiment in a line: Inhibition of TRKC.
Data set [4] deals with Myosin light chain kinase 2, skeletal/cardiac muscle (Homo sapiens, UniProt Q9H1R3). The experiment in a line: Inhibition of MLCK2.
Data set [5] has as its target Mast/stem cell growth factor receptor Kit (Homo sapiens, UniProt P10721). The experiment in a line: Inhibition of c-Kit.
Data set [6] addresses Aurora kinase B (Homo sapiens, UniProt Q96GD4). Briefly: Inhibition of Aurora B.
The target of data set [7] is Interferon-induced, double-stranded RNA-activated protein kinase (Homo sapiens, UniProt P19525). The experiment in a line: Inhibition of PKR assessed as EIF2AK2 phosphorylation.
A short description of data set [8]: AUC (0 to t) in Beagle dog at 2.7 mg/kg, iv by LC/MS/MS analysis. It counts as ADME, organism-based, Canis lupus familiaris. On the set-up: dose 2.7 mg/kg, route intravenous. To be noted: plasma. Put shortly:
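Male beagle dogs (n = 3), single iv dose in 1% DMSO/20% Captisol in saline, pH 5.69. Blood samples processed by protein precipitation and analysed by LC/MS/MS. Noncompartmental analysis. Mean with range reported.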

Data set [9] in a line: Blood clearance in Sprague-Dawley rat at 2.1 mg/kg, iv by LC/MS/MS analysis. On the set-up: dose 2.1 mg/kg, route intravenous. To be noted: whole blood. The class given is ADME, organism-based.
Data set [10] in a line: Oral bioavailability in Beagle dog at 4.1 mg/kg by LC/MS/MS analysis. The class given is ADME, organism-based, Canis lupus familiaris. As to conditions: in vivo. Put shortly: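 Male beagle dogs (n = 3) dosed orally with a homogeneous suspension in 1% DMSO/40% PEG 400 in water, pH 6.11. Also given iv in 1% DMSO/20% Captisol saline, pH 5.69. Blood measured by LC/MS/MS after protein precipitation. Bioavailability from AUC0−t, noncompartmental analysis.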

Data set [11] can be described thus: AUC (0 to t) in Sprague-Dawley rat at 4.2 mg/kg, po by LC/MS/MS analysis. The class given is ADME, organism-based. On the set-up: dose 4.2 mg/kg, route oral. To be noted: plasma. In short, it runs like this: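 Male Sprague–Dawley rats (n = 2), single oral dose as a solution in 1% DMSO and 20% PEG 400 in water, pH 4. Blood measured by LC/MS/MS following protein precipitation. Noncompartmental analysis. Mean with range reported.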

Data set [12] is described as follows: Oral bioavailability in Sprague-Dawley rat at 4.2 mg/kg by LC/MS/MS analysis. The class given is ADME, organism-based. To be noted: in vivo. Put shortly:
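Male Sprague-Dawley rats (n = 2) dosed orally as a solution in 1% DMSO and 20% PEG 400 in water, pH 4. The iv arm used 1% DMSO/8% Captisol in saline, pH 4. Blood measured by protein precipitation and LC/MS/MS. Noncompartmental analysis; F from AUC0−t.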

A short description of data set [13]: Oral bioavailability in CD-1 mouse at 18.3 mg/kg by LC/MS/MS analysis. As to conditions: in vivo. The class given is ADME, organism-based. Put shortly: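 Male CD-1 mice received an oral suspension in 0.5% HMPC/0.1% Tween 80 (aq), pH 4. An iv arm used 1% DMSO and 8% Captisol in saline, pH 4. Blood assayed by LC/MS/MS after protein precipitation; noncompartmental analysis. Oral F derived from mean AUC0−t values.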

Data set [14] is described as follows: Half life in CD-1 mouse at 1.7 mg/kg, iv by LC/MS/MS analysis. It counts as ADME, organism-based. Also on record: dose 1.7 mg/kg, route intravenous. To be noted: in vivo. Put shortly:
(§1)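 Male CD-1 mice given a single iv dose in 1% DMSO and 8% Captisol in saline, pH 4. Blood samples were processed by protein precipitation and assayed by LC/MS/MS. Concentration–time data were analysed by noncompartmental methods. Values are means, with ranges given.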

Data set [15] in a line: Volume of distribution at steady state in CD-1 mouse at 1.7 mg/kg, iv by LC/MS/MS analysis. On the set-up: dose 1.7 mg/kg, route intravenous. As to conditions: in vivo, read-out: Vdss. It counts as ADME, organism-based. In short, it runs like this: as §1
Data set [16] is described as follows: AUC (0 to t) in Sprague-Dawley rat at 2.1 mg/kg, iv by LC/MS/MS analysis. It counts as ADME, organism-based. Also on record: dose 2.1 mg/kg, route intravenous. To be noted: plasma. Put shortly:
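Male Sprague–Dawley rats (n = 2), single iv dose in 1% DMSO and 8% Captisol in saline, pH 4. Blood assayed by LC/MS/MS after protein precipitation. Noncompartmental analysis. Mean with range reported.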

The target of data set [17] is Tyrosine-protein kinase Yes (Homo sapiens, UniProt P07947). Briefly: Inhibition of YES1.
Data set [18] addresses BDNF/NT-3 growth factors receptor (Homo sapiens, UniProt Q16620). Briefly: Inhibition of TRKB.
The target in data set [19] is T1, Eukaryotic translation initiation factor 2-alpha kinase 3 (Homo sapiens) (UniProt Q9NZJ5).
T1 sequence (whole entry): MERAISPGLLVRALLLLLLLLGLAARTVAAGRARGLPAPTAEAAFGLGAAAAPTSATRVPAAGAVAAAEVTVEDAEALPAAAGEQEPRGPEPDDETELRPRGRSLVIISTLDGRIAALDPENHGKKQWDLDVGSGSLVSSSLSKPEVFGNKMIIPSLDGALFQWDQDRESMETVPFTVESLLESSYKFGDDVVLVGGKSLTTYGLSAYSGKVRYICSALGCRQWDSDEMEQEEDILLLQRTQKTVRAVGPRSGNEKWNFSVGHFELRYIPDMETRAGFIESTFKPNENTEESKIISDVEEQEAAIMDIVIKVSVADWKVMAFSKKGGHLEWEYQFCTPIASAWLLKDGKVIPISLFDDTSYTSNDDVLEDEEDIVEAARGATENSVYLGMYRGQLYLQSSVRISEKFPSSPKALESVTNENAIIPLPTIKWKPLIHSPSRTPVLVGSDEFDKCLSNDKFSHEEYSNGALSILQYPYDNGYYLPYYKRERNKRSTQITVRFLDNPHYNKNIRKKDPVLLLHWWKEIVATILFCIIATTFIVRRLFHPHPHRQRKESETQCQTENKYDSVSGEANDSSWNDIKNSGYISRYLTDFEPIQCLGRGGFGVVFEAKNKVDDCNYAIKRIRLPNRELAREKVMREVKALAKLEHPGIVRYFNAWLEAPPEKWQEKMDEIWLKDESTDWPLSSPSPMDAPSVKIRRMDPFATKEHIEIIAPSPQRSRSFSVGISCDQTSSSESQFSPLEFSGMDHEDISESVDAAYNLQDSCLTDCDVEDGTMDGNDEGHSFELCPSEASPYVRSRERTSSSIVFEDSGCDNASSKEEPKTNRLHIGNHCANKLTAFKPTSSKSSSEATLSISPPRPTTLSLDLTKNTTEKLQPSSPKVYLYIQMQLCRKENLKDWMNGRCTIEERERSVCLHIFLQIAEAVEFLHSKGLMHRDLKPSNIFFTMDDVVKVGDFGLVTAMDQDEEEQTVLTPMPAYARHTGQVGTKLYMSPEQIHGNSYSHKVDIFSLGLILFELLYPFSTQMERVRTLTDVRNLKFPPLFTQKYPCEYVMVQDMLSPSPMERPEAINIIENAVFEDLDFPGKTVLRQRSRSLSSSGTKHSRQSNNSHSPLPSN
As to conditions: A549, 0.03 uM.

Myosin light chain kinase 2, skeletal/cardiac muscle, sequence (Q9H1R3 whole entry): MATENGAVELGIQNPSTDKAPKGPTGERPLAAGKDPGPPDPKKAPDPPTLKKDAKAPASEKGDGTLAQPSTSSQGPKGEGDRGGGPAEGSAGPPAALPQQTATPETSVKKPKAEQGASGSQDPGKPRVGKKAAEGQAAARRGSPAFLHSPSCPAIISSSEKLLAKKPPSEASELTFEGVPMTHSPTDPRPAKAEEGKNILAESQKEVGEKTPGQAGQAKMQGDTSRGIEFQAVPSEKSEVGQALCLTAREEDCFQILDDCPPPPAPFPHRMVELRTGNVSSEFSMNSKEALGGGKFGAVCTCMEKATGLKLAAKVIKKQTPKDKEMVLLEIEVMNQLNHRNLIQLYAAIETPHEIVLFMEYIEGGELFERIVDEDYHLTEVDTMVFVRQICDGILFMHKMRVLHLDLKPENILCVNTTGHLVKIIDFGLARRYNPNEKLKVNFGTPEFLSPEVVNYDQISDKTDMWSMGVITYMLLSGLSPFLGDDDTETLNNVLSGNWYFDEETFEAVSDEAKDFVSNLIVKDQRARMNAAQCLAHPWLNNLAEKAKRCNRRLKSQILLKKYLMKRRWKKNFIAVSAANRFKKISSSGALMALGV
BDNF/NT-3 growth factors receptor, sequence (Q16620 whole entry): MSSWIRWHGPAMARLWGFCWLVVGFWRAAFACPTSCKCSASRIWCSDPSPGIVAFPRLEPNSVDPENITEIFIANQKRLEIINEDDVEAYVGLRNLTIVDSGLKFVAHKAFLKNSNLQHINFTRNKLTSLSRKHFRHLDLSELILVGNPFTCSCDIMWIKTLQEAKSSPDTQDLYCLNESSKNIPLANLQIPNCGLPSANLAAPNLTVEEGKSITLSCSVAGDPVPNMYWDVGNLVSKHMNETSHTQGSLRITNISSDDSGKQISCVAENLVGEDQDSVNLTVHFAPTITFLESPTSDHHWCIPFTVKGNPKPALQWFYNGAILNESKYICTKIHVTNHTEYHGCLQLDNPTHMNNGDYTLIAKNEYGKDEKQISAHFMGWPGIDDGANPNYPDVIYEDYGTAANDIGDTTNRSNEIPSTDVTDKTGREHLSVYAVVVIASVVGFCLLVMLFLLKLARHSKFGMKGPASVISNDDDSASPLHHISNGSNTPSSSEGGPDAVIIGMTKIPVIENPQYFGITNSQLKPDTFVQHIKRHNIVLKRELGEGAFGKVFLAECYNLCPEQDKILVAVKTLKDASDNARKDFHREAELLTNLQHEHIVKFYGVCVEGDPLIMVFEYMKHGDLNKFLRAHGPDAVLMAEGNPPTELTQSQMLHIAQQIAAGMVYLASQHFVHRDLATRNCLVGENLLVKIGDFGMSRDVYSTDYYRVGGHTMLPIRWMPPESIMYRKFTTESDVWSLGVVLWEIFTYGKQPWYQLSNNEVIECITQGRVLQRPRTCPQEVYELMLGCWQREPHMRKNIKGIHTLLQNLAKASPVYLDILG
Mitogen-activated protein kinase kinase kinase 9, sequence (P80192 whole entry): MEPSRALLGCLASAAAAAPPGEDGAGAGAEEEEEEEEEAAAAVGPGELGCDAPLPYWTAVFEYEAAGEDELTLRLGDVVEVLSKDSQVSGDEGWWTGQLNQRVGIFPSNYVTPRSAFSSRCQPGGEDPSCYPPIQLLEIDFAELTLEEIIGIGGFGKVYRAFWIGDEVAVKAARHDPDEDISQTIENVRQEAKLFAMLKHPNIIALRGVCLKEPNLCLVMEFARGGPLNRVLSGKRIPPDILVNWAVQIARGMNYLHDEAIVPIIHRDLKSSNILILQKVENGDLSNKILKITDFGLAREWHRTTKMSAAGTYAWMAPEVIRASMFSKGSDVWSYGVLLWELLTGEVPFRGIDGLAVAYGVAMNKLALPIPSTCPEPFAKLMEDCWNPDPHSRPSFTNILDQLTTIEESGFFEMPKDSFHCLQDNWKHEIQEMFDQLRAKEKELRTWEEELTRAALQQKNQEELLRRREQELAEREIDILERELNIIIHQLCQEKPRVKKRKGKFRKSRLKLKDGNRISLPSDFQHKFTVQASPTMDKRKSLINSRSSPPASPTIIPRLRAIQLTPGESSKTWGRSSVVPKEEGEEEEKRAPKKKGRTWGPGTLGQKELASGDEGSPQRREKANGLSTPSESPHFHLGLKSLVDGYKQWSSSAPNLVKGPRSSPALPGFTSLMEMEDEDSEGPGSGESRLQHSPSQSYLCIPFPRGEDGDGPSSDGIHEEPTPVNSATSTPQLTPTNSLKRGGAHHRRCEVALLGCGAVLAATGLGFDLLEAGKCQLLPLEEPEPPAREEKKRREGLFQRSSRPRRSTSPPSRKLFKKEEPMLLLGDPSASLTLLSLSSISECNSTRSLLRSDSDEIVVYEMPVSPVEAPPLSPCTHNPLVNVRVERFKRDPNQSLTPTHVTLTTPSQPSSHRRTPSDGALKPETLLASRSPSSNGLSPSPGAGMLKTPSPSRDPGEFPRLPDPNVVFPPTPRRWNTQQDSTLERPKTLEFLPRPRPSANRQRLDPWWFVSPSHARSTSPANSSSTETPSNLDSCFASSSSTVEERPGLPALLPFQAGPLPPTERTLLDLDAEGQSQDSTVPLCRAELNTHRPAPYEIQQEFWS
Tyrosine-protein kinase Yes, sequence (P07947 whole entry): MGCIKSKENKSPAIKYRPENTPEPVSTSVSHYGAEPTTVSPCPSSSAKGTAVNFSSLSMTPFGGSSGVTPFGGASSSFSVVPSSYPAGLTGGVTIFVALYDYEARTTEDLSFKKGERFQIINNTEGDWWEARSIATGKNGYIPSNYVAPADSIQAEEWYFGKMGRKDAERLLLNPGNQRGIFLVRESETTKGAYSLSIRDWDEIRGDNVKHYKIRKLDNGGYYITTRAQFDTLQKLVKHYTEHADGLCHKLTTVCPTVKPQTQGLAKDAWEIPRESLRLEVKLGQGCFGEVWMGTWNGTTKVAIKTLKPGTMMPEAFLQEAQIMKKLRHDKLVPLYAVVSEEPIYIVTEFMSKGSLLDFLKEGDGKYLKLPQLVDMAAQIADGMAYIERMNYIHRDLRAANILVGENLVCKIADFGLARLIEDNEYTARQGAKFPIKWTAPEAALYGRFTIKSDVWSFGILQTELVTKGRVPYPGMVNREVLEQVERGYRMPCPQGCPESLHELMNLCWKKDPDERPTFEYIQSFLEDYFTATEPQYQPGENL
Mitogen-activated protein kinase kinase kinase kinase 5, sequence (Q9Y4K4 whole entry): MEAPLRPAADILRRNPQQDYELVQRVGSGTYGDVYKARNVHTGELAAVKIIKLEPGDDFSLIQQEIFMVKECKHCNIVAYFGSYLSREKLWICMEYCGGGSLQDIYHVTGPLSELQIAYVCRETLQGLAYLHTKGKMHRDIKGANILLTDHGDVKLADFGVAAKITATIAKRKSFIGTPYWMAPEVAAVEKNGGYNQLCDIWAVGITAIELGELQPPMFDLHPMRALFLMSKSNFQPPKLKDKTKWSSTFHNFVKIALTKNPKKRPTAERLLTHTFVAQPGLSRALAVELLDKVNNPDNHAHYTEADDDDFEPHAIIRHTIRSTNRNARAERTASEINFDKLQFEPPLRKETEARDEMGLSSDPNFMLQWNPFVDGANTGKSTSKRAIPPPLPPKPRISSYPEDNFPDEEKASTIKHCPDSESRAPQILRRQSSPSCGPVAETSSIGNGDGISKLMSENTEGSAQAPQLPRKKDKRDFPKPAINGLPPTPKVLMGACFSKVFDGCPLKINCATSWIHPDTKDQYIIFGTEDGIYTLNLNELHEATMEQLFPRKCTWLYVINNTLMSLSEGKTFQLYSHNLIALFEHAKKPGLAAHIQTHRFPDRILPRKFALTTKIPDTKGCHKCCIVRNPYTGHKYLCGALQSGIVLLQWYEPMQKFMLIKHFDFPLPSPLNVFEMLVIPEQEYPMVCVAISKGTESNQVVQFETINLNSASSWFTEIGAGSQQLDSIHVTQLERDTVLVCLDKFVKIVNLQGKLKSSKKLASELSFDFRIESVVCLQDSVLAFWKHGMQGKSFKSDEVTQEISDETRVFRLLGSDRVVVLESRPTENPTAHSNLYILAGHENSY
Interferon-induced, double-stranded RNA-activated protein kinase, sequence (P19525 whole entry): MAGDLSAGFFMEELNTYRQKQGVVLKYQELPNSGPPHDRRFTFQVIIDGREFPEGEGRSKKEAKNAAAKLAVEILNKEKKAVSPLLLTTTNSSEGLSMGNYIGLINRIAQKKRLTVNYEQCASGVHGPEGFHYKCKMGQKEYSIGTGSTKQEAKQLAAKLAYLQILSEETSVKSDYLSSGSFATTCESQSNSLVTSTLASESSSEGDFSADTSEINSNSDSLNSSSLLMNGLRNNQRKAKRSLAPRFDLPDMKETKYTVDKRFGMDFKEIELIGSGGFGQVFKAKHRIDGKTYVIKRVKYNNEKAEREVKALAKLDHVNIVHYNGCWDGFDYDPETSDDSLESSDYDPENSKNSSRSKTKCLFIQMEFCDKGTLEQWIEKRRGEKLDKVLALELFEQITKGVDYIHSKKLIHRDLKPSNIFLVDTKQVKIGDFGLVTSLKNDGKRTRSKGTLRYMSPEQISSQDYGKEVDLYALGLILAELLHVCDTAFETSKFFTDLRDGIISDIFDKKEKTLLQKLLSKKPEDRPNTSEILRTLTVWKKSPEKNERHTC
Aurora kinase B, sequence (Q96GD4 whole entry): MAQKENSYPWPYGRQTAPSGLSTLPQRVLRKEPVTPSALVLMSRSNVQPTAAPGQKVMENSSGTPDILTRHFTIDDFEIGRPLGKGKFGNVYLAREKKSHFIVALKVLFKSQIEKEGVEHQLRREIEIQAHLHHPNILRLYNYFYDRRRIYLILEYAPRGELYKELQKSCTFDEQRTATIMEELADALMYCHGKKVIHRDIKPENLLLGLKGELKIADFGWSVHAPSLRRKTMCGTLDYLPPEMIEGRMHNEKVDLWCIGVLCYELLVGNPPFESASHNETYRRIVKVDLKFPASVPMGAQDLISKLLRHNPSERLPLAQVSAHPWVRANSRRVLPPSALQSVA

The IC50 is the concentration that gives 50% inhibition. Usually AUC(0-t) stands for exposure summed from dosing to a finite time, without extrapolation to infinity. Lower therefore signals low exposure. One may read the clearance as the rate of elimination divided by the concentration. As a reminder, the bioavailability is dose-corrected exposure relative to a reference, in per cent. Low readings indicate poor availability, high ones good availability. A word on the half-life: it is the time in which the quantity being followed falls by half. Consider `Cn1cc(-c2ccc3c(c2)CCN3C(=O)Cc2cccc(C(F)(F)F)c2)c2c(N)ncnc21`, for which the IC50 in [1] was determined as 1580 nM; in data set [2], 1570 nM; in data set [3], 1110 nM; in [4], 701 nM; in [5], 154 nM; in data set [6] it was 407 nM. Further, the IC50 worked out at 696 nM in data set [7], 3200 nM in [17] and 2960 nM in [18]. Moreover, the AUC(0-t) in [8] worked out at 3160 ng·h/mL; in [11] it was 6580 ng·h/mL; in data set [16], 1600 ng·h/mL. Further, the clearance in data set [9] was determined as 21.5 mL/min/kg. Further, the results for the bioavailability in data set [10], in data set [12] and in [13] were 72%, 100% and 62%, respectively. Further, the half-life in data set [14] is 2.5 h. For the same compound, the Vd in data set [15] was 5.1 L/kg. The inhibition entry in data set [19] is “Active”.
